Assays:
[1] = species: Oryctolagus cuniculus; test: Mean dose at which PVTs (Polymorphic ventricular tachyarrhythmias) were observed in rabbits; format: functional, Cardiac ventricle
In short: (§1)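 Male New Zealand white rabbits (2.5-3.5 kg), anesthetized and instrumented. Methoxamine infused at 10 µg/kg/min; baseline taken after 15 min. Compound in 0.1 M fumaric acid/EtOH diluted with saline, infused IV at 5 mg/kg over 30 min. Readouts: QTc and MAPD90 maxima vs methoxamine baseline, with accumulated dose, and dose at EAD or PVT onset. ANOVA, p ≤ 0.05.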

[2] = species: Homo sapiens; test: Metabolic stability in relative to 31E observed on incubation with human liver microsomes; format: functional; details: Microsome
In short: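 Pooled human liver microsomes, 1 mg protein/mL, in 50 mM potassium phosphate pH 7.4. Substrate at 0.4-0.5 µM final; preincubated at 37 °C, then started with an NADPH-generating system (isocitrate/isocitrate dehydrogenase). Aliquots taken up to 20 min and quenched in acetonitrile. Remaining substrate measured by reversed-phase HPLC with fluorescence detection. Log-concentration vs time slope taken; ratio reported as reference slope/test slope; values >20 treated as stable. Three experiments.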

[3] = species: Oryctolagus cuniculus; test: Mean dose of test compound at which a statistically significant increase was first observed and the dose for the maximum increase in MAPD90 in rabbits (0.1-2.0); format: functional; in short: as §1
[4] = species: Oryctolagus cuniculus; test: Mean dose at which EADs (early after depolarizations) began to develop in rabbits; format: functional; in short: as §1
[5] = species: Oryctolagus cuniculus; test: Mean dose of test compound at which a statistically significant increase was first observed and the dose for the maximum increase in QTc interval in rabbits (0.1-0.5); format: functional
In short: (§2)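 Male New Zealand white rabbits (2.5-3.5 kg), anesthetized and instrumented. Methoxamine infused at 10 µg/kg/min; methoxamine baseline taken after 15 min. Compound, dissolved in 0.1 M fumaric acid in absolute EtOH and diluted with saline, given as a continuous iv infusion of 5 mg/kg over 30 min. QTc (QT/√RR) and MAPD90 followed over time; cumulative mg/kg dose recorded at first significant rise (one-way ANOVA, p≤0.05) and at maximum rise.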

[6] = test system: Oryctolagus cuniculus; test: In vivo evaluation of potential efficacy observed as the maximum increase in QTc interval from the methoxamine infusion baseline in rabbits; format: functional; in short: as §1
[7] = species: Oryctolagus cuniculus; test: Maximum increase in the ventricular monophasic action potential duration at 90% repolarization from the methoxamine infusion baseline in rabbits; format: functional, Cardiac ventricle; in short: as §1
[8] = species: Oryctolagus cuniculus; test: Mean dose of test compound at which a statistically significant increase was first observed and the dose for the maximum increase in QTc interval in rabbits; format: functional; in short: as §2
[9] = species: Oryctolagus cuniculus; test: Mean dose of test compound at which a statistically significant increase was first observed and the dose for the maximum increase in MAPD90 in rabbits (0.25-1.0); format: functional; in short: as §2
[10] = species: Oryctolagus cuniculus; test: Mean dose of test compound at which a statistically significant increase was first observed and the dose for the maximum increase in MAPD90 in rabbits (0.1-0.25); format: functional; in short: as §1
[11] = species: Oryctolagus cuniculus; test: Mean dose of test compound at which a statistically significant increase was first observed and the dose for the maximum increase in QTc interval in rabbits (0.1-1.0); format: functional; in short: as §2
[12] = species: Oryctolagus cuniculus; test: Mean dose of test compound at which a statistically significant increase was first observed and the dose for the maximum increase in MAPD90 in rabbits (0.5-2.0); format: functional; in short: as §2
[13] = species: Oryctolagus cuniculus; test: Mean dose of test compound at which a statistically significant increase was first observed and the dose for the maximum increase in MAPD90 in rabbits (0.25-5.0); format: functional; in short: as §2
[14] = species: Oryctolagus cuniculus; test: Mean dose of test compound at which a statistically significant increase was first observed and the dose for the maximum increase in MAPD90 in rabbits (0.1-0.5); format: functional; in short: as §1
[15] = species: Oryctolagus cuniculus; test: Mean dose of test compound at which a statistically significant increase was first observed and the dose for the maximum increase in QTc interval in rabbits (0.1-0.25); format: functional; in short: as §2
[16] = species: Oryctolagus cuniculus; test: Mean dose of test compound at which a statistically significant increase was first observed and the dose for the maximum increase in QTc interval in rabbits (0.25-5.0); format: functional; in short: as §2
[17] = species: Oryctolagus cuniculus; test: Mean dose of test compound at which a statistically significant increase was first observed and the dose for the maximum increase in MAPD90 in rabbits (0.1-5.0); format: functional; in short: as §1
[18] = species: Oryctolagus cuniculus; test: Mean dose of test compound at which a statistically significant increase was first observed and the dose for the maximum increase in MAPD90 in rabbits (0.5-1.0); format: functional; in short: as §2
[19] = species: Oryctolagus cuniculus; test: Mean dose of test compound at which a statistically significant increase was first observed and the dose for the maximum increase in MAPD90 in rabbits; format: functional; in short: as §1
[20] = species: Oryctolagus cuniculus; test: Mean dose of test compound at which a statistically significant increase was first observed and the dose for the maximum increase in MAPD90 in rabbits (0.1-1.0); format: functional; in short: as §1
[21] = species: Oryctolagus cuniculus; test: Mean dose of test compound at which a statistically significant increase was first observed and the dose for the maximum increase in MAPD90 in rabbits (0.25-0.5); format: functional; in short: as §1
[22] = species: Oryctolagus cuniculus; test: Mean dose of test compound at which a statistically significant increase was first observed and the dose for the maximum increase in QTc interval in rabbits (0.2-1.0); format: functional; in short: as §2
[23] = species: Oryctolagus cuniculus; test: Mean dose of test compound at which a statistically significant increase was first observed and the dose for the maximum increase in MAPD90 in rabbits (0.25-2.0); format: functional; in short: as §2

Row | Structure (SMILES) | Dose [1] | Metabolic stability relative to 31E [2] | Dose [4] | QTc interval [6] | MAPD90 [7] | Dose [8] | other results
1 | CCN(CCCCCCCF)CCCCc1ccc(NS(C)(=O)=O)cc1 | 0.1 mg/kg | 100% | 1 mg/kg | 96 ms | 52 ms | – | Dose [3]: 2 mg/kg; Dose [5]: 0.5 mg/kg
2 | CCCCCCCN(CC)CCC[C@@H](O)c1ccc(NS(C)(=O)=O)cc1 | 0.3 mg/kg | 100% | 0.2 mg/kg | 112 ms | 69 ms | 0.25 mg/kg | Dose [9]: 1 mg/kg
3 | CCN(CCCCCC(C)(F)F)CCC[C@H](O)c1ccc(NS(C)(=O)=O)cc1 | 0.3 mg/kg | – | 0.3 mg/kg | 106 ms | 92 ms | – | Dose [10]: 0.25 mg/kg; Dose [11]: 1 mg/kg
4 | CCN(CCCCCC(C)(C)F)CCC[C@H](O)c1ccc(NS(C)(=O)=O)cc1 | – | > 2000% | – | – | – | – | –
5 | CCN(CC/C=C/c1ccc(NS(C)(=O)=O)cc1)CCCCCC(C)F (configuration not stated) | 1.5 mg/kg | 300% | 0.3 mg/kg | 75 ms | 133 ms | 2 mg/kg | Dose [12]: 2 mg/kg
6 | CCCCCCCN(CC)CCC[C@H](O)c1ccc(NS(C)(=O)=O)cc1 | 0.2 mg/kg | – | 1.6 mg/kg | 145 ms | 105 ms | 0.25 mg/kg | Dose [13]: 5 mg/kg
7 | CCN(CCCCCCC(F)F)CCC[C@H](O)c1ccc(NS(C)(=O)=O)cc1 | 0.25 mg/kg | – | 0.5 mg/kg | 118 ms | 58 ms | – | Dose [14]: 0.5 mg/kg; Dose [15]: 0.25 mg/kg
8 | CCN(CCCCCC(C)(C)F)CCCCc1ccc(NS(C)(=O)=O)cc1 | – | 300% | – | 105 ms | 90 ms | – | Dose [16]: 5 mg/kg; Dose [13]: 5 mg/kg
9 | CCN(CCCCCCCF)CCC[C@H](O)c1ccc(NS(C)(=O)=O)cc1 | 0.9 mg/kg | 400% | 0.25 mg/kg | 105 ms | 76 ms | – | Dose [17]: 5 mg/kg; Dose [15]: 0.25 mg/kg
10 | CCN(CCCCCC(C)F)CCCCc1ccc(NS(C)(=O)=O)cc1 (configuration not stated) | 1.1 mg/kg | 300% | 0.2 mg/kg | 94 ms | 56 ms | – | Dose [16]: 0.5 mg/kg; Dose [18]: 1 mg/kg
11 | CCN(CCCCCC(C)(C)F)CCC[C@@H](O)c1ccc(NS(C)(=O)=O)cc1 | 0.27 mg/kg | – | 0.5 mg/kg | 92 ms | 59 ms | – | Dose [10]: 0.25 mg/kg; Dose [15]: 0.25 mg/kg
12 | CCN(CCCCCC(C)(C)F)CCCC(O)c1ccc(NS(C)(=O)=O)cc1 (configuration not stated) | 0.25 mg/kg | > 2000% | 0.9 mg/kg | 136 ms | 96 ms | 0.25 mg/kg | Dose [18]: 1 mg/kg
13 | CCCCCCCN(CC)CCCC(O)c1ccc(NS(C)(=O)=O)cc1 (configuration not stated) [IBUTILIDE] | 1 mg/kg | – | 1.7 mg/kg | 85 ms | 65 ms | – | Dose [16]: 5 mg/kg; Dose [18]: 1 mg/kg
14 | CCN(CCCCCCC(F)F)CCCC(O)c1ccc(NS(C)(=O)=O)cc1 (configuration not stated) | 0.3 mg/kg | > 2000% | 0.3 mg/kg | 71 ms | 48 ms | 0.25 mg/kg | Dose [19]: 0.25 mg/kg
15 | CCN(CCCCCC(C)(F)F)CCCC(O)c1ccc(NS(C)(=O)=O)cc1 (configuration not stated) | 0.7 mg/kg | – | 0.4 mg/kg | 96 ms | 118 ms | 0.25 mg/kg | Dose [9]: 1 mg/kg
16 | CCN(CCCCCC(C)(C)F)CCC[C@H](O)c1ccc(NS(C)(=O)=O)cc1 [TRECETILIDE] | – | – | – | 83 ms | 69 ms | – | Dose [17]: 5 mg/kg; Dose [11]: 1 mg/kg
17 | CCN(CCCCCC(F)F)CCCC(O)c1ccc(NS(C)(=O)=O)cc1 (configuration not stated) | – | > 2000% | – | – | – | – | –
18 | CCN(CCCCCC(C)F)CCC[C@H](O)c1ccc(NS(C)(=O)=O)cc1 (some centres not stated) | 0.4 mg/kg | > 2000% | 0.2 mg/kg | 130 ms | 90 ms | – | Dose [20]: 1 mg/kg; Dose [15]: 0.25 mg/kg
19 | CCN(CCCCCC(F)F)CCC[C@H](O)c1ccc(NS(C)(=O)=O)cc1 | 0.3 mg/kg | – | 0.2 mg/kg | 154 ms | 123 ms | – | Dose [21]: 0.5 mg/kg; Dose [15]: 0.25 mg/kg
20 | CCN(CCCCC(C)(C)F)CCCC(O)c1ccc(NS(C)(=O)=O)cc1 (configuration not stated) | 3.6 mg/kg | – | 1.4 mg/kg | 174 ms | 178 ms | – | Dose [22]: 1 mg/kg; Dose [23]: 2 mg/kg
21 | CCN(CCCCCC(C)F)CCCC(O)c1ccc(NS(C)(=O)=O)cc1.O=C(O)/C=C/C(=O)O (configuration not stated) | 0.2 mg/kg | 1300% | 0.3 mg/kg | 166 ms | 143 ms | 0.25 mg/kg | Dose [19]: 0.25 mg/kg
